In ChEMBL document CHEMBL3217723, “Optimizing PK properties of cyclic peptides: the effect of side chain substitutions on permeability and clearance()” (Medchemcomm, 2012):
One block for each compound: values may come before it. *1 amine or outer side, *2 acyl side, *3 side chain or, on linkers, in order; H or OH if unused. Where a SMILES comes first, the peptide text is derived from it. [ ]: non-standard residue; d: D form. X1 = CN([C@@H](CCN1CCCCC1)C(=O)[*:2])[*:1]; NMeW = CN[C@@H](Cc1c[nH]c2ccccc12)C(=O)O; NMeY = CN[C@@H](Cc1ccc(O)cc1)C(=O)O; NMeLys(Me) = CNCCCC[C@H](NC)C(=O)O; NMeT = CN[C@H](C(=O)O)[C@@H](C)O; NMeL = CN[C@@H](CC(C)C)C(=O)O; dNMeL = CN[C@H](CC(C)C)C(=O)O; NMeK = CN[C@@H](CCCCN)C(=O)O; NMeS = CN[C@@H](CO)C(=O)O

Tests used:
[1] = Cmax in male Wistar-Han rat at 10 mg/kg, po; format: ADME, organism-based; design: dose 10 mg/kg, route oral; details: in vivo
[2] = Intrinsic clearance in human liver microsomes by LC-MS/MS analysis; format: ADME; details: read-out: CLH
In short: (§1)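 Compound at 1 µM with liver microsomes (CYP 0.25 µM) in 0.1 M potassium phosphate, pH 7.4, at 37 °C. Final solvent was 0.975% acetonitrile and 0.025% DMSO. Mix prewarmed 5 min, then started with 1.3 mM NADPH; no-NADPH controls were run. Sampled at 0–60 min into acetonitrile and followed by LC-MS/MS for substrate loss. T1/2 was scaled to CLint by the well-stirred model.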

[3] = AUC (0 to infinity) in male Wistar-Han rat at 10 mg/kg, po; format: ADME, organism-based; design: time infinity, dose 10 mg/kg, route oral; details: plasma
In short: (§2)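 Jugular vein-cannulated male Wistar-Hannover rats (230-250 g), n = 3, fasted overnight and fed after the 4 h sample; oral dosing in the i.v. formulations, except the SEDDS formulation used 90% water. Serial blood 0.083–24 h, K2EDTA plasma, LC-MS/MS against standard curve; non-compartmental AUC0-∞ by linear trapezoid rule.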

[4] = Terminal elimination half life in Wistar-Han rat at 1 mg/kg, iv; format: ADME, organism-based; design: dose 1 mg/kg, route intravenous; details: in vivo, read-out: beta t1/2 (converted)
[5] = Lipophilicity, log D of the compound at pH 7.4 by shake-flask method; format: physicochemical; details: buffer
[6] = Plasma clearance in male Wistar-Han rat at 1 mg/kg, iv; format: ADME, organism-based; design: dose 1 mg/kg, route intravenous
[7] = Tmax in male Wistar-Han rat at 10 mg/kg, po; format: ADME, organism-based; design: dose 10 mg/kg, route oral; details: in vivo
[8] = Terminal elimination half life in Wistar-Han rat at 10 mg/kg, po; format: ADME, organism-based; design: dose 10 mg/kg, route oral; details: in vivo, read-out: beta t1/2 (converted)
In short: (§3)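 Male Wistar-Hannover rats (230–250 g, n = 3), jugular-cannulated, were fasted overnight and dosed by oral gavage. Vehicle depended on compound: SEDDS/water or propylene glycol/sodium phosphate pH 7.4. Blood was collected at 0.083–24 h into K2EDTA and the plasma analyzed by LC-MS/MS. Terminal half-life came from the non-compartmental ln-concentration slope.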

[9] = Intrinsic clearance in rat liver microsomes by LC-MS/MS analysis; format: ADME; details: read-out: CLH; in short: as §1
[10] = AUC (0 to infinity) in male Wistar-Han rat at 1 mg/kg, iv; format: ADME, organism-based; design: time infinity, dose 1 mg/kg, route intravenous; details: plasma
[11] = Oral bioavailability in male Wistar-Han rat at 10 mg/kg; format: ADME, organism-based; details: in vivo
In short: (§4)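 Male Wistar-Hannover rats (230-250 g, cannulated; n = 3) fasted overnight, fed after the 4 h sample, and dosed orally in the i.v. formulations or 10% SEDDS:90% water. Serial blood sampled 0.083–24 h into K2EDTA. Plasma measured by LC-MS/MS against a standard curve. Cmax and Tmax read from individual profiles; F = oral AUC0-∞ relative to i.v. AUC0-∞.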

[12] = Apparent permeability from apical to basolateral side in human Caco2 cells by LC-MS/MS analysis; format: ADME, cell-based; details: Caco-2
[13] = Volume of distribution at steady state in male Wistar-Han rat at 1 mg/kg, iv; format: ADME, organism-based; design: dose 1 mg/kg, route intravenous; details: in vivo, read-out: Vdss
[14] = Terminal elimination half life in Wistar-Han rat at 5 mg/kg, po; format: ADME, organism-based; design: dose 5 mg/kg, route oral; details: in vivo, read-out: beta t1/2 (converted); in short: as §3
[15] = AUC (0 to infinity) in male Wistar-Han rat at 5 mg/kg, po; format: ADME, organism-based; design: time infinity, dose 5 mg/kg, route oral; details: plasma; in short: as §2
[16] = Oral bioavailability in male Wistar-Han rat at 5 mg/kg; format: ADME, organism-based; details: in vivo; in short: as §4
[17] = Oral bioavailability in male Wistar-Han rat assessed as dose escapes hepatic metabolism; format: ADME, organism-based; details: in vivo
[18] = Cmax in male Wistar-Han rat at 5 mg/kg, po; format: ADME, organism-based; design: dose 5 mg/kg, route oral; details: in vivo
In short: (§5)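 Jugular vein-cannulated male Wistar-Hannover rats (230-250 g), n = 3, fasted overnight and fed after the 4 h sample. Single oral dose in compound-specific vehicles (10% SEDDS:90% water, or propylene glycol with 20 mM sodium phosphate pH 7.4). Serial blood at 0.083–24 h into K2EDTA. Plasma protein-precipitated with internal standard and analysed by LC-MS/MS. Cmax read directly from individual concentration–time curves.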

[19] = Oral bioavailability in male Wistar-Han rat assessed as fraction of absorbed dose; format: ADME, organism-based; details: in vivo, read-out: Fabs
[20] = Oral bioavailability in male Wistar-Han rat at 2.9 mg/kg; format: ADME, organism-based; details: in vivo; in short: as §4
[21] = AUC (0 to infinity) in male Wistar-Han rat at 2.9 mg/kg, po; format: ADME, organism-based; design: time infinity, dose 2.9 mg/kg, route oral; details: plasma; in short: as §2
[22] = AUC (0 to infinity) in male Wistar-Han rat at 0.4 mg/kg, iv; format: ADME, organism-based; design: time infinity, dose 0.4 mg/kg, route intravenous; details: plasma
In short: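 Jugular vein-cannulated male Wistar-Hannover rats (230-250 g), n = 3, fed ad libitum; 30 s tail-vein injection in 10% SEDDS:90% sterile dextrose, 1:1 propylene glycol:20 mM sodium phosphate (pH 7.4), or 10% propylene glycol:90% 20 mM sodium phosphate (pH 7.4). Blood via cannula to 24 h, K2EDTA plasma, LC-MS/MS against standard curve; non-compartmental AUC0-∞ by linear trapezoid rule.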

[23] = Plasma clearance in male Wistar-Han rat at 0.4 mg/kg, iv; format: ADME, organism-based; design: dose 0.4 mg/kg, route intravenous
In short: (§6)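 Jugular vein-cannulated male Wistar-Hannover rats (230-250 g; n = 3) given a 30 s tail-vein bolus in SEDDS/dextrose or propylene glycol/20 mM sodium phosphate (pH 7.4) vehicles. Blood sampled 0.03–24 h via cannula into K2EDTA. Plasma proteins precipitated, LC-MS/MS. Non-compartmental: CLp = dose/AUC0-∞ (linear trapezoid); Vdss; T1/2 = 0.693/terminal log-linear slope.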

[24] = Terminal elimination half life in Wistar-Han rat at 0.4 mg/kg, iv; format: ADME, organism-based; design: dose 0.4 mg/kg, route intravenous; details: in vivo, read-out: beta t1/2 (converted)
In short: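 Jugular vein-cannulated male Wistar-Hannover rats (230–250 g, n = 3) received a tail-vein bolus over 30 s. Vehicle depended on compound: SEDDS/dextrose or propylene glycol/20 mM sodium phosphate pH 7.4. Blood was drawn at 0.03–24 h into K2EDTA and the plasma analyzed by LC-MS/MS. Non-compartmental analysis gave T1/2 = 0.693/|terminal ln-slope|.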

[25] = Cmax in male Wistar-Han rat at 2.9 mg/kg, po; format: ADME, organism-based; design: dose 2.9 mg/kg, route oral; details: in vivo; in short: as §5
[26] = Terminal elimination half life in Wistar-Han rat at 2.9 mg/kg, po; format: ADME, organism-based; design: dose 2.9 mg/kg, route oral; details: in vivo, read-out: beta t1/2 (converted); in short: as §3
[27] = Volume of distribution at steady state in male Wistar-Han rat at 0.4 mg/kg, iv; format: ADME, organism-based; design: dose 0.4 mg/kg, route intravenous; details: in vivo, read-out: Vdss; in short: as §6

Structure (SMILES): CC(C)C[C@@H]1NC(=O)[C@H](Cc2ccc(O)cc2)N(C)C(=O)[C@H]2CCCN2C(=O)[C@H](CC(C)C)NC(=O)[C@H](CCCCN)N(C)C(=O)[C@@H](CC(C)C)N(C)C1=O (cyclo(L[dNMeL][NMeK]L[dP][NMeY]))
Cmax [1]: 18.3 ng/mL
CLint scaled [2]: < 8 mL/min/kg
AUC(0-inf) [3]: 18.1 ng·h/mL
half-life [4]: 1.01 h
logD [5]: 0.678
clearance [6]: 10.4 mL/min/kg
Tmax [7]: 1.56 h
half-life [8]: 1.56 h
CLint scaled [9]: < 9 mL/min/kg
AUC(0-inf) [10]: 1640 ng·h/mL
bioavailability [11]: 0.09%
Papp A→B [12]: 0.09 ×10⁻⁶ cm/s
Vd [13]: 0.93 L/kg

CLint scaled [2]: 120 mL/min/kg
Structure (SMILES): CC(C)C[C@@H]1NC(=O)[C@H](Cc2ccc(O)cc2)N(C)C(=O)[C@H]2CCCN2C(=O)[C@H](CC(C)C)NC(=O)[C@H](CC(C)C)N(C)C(=O)[C@@H](CC(C)C)N(C)C1=O (cyclo(L[dNMeL][NMeL]L[dP][NMeY]))

Structure (SMILES): CNCCCC[C@H]1C(=O)N[C@@H](CC(C)C)C(=O)N2CCC[C@@H]2C(=O)N(C)[C@@H](Cc2ccc(O)cc2)C(=O)N[C@@H](CC(C)C)C(=O)N(C)[C@H](CC(C)C)C(=O)N1C (cyclo(L[dNMeL][NMeLys(Me)]L[dP][NMeY]))
CLint scaled [2]: 9 mL/min/kg
logD [5]: 0.723

Structure (SMILES): CC(C)C[C@@H]1NC(=O)[C@H](Cc2ccc(O)cc2)N(C)C(=O)[C@H]2CCCN2C(=O)[C@H](CC(C)C)NC(=O)[C@H](CO)N(C)C(=O)[C@@H](CC(C)C)N(C)C1=O (cyclo(L[dNMeL][NMeS]L[dP][NMeY]))
CLint scaled [2]: 80 mL/min/kg
half-life [14]: 2.82 h
AUC(0-inf) [15]: 42.3 ng·h/mL
bioavailability [16]: 2.03%
half-life [4]: 1.46 h
logD [5]: 2.61
clearance [6]: 60.4 mL/min/kg
CLint scaled [9]: 96 mL/min/kg
Fh [17]: 14%
Cmax [18]: 9.86 ng/mL
AUC(0-inf) [10]: 282 ng·h/mL
Fa [19]: 14.5%
Papp A→B [12]: 3.3 ×10⁻⁶ cm/s
Vd [13]: 4.3 L/kg

Structure (SMILES): CC(C)C[C@@H]1NC(=O)[C@H](Cc2ccc(O)cc2)N(C)C(=O)[C@H]2CCCN2C(=O)[C@H](CC(C)C)NC(=O)[C@H]([C@@H](C)O)N(C)C(=O)[C@@H](CC(C)C)N(C)C1=O (cyclo(L[dNMeL][NMeT]L[dP][NMeY]))
bioavailability [20]: 23.8%
AUC(0-inf) [21]: 201 ng·h/mL
CLint scaled [2]: 89 mL/min/kg
AUC(0-inf) [22]: 109 ng·h/mL
clearance [23]: 63.6 mL/min/kg
half-life [24]: 1.03 h
logD [5]: 3.17
Cmax [25]: 105 ng/mL
half-life [26]: 0.92 h
CLint scaled [9]: 44 mL/min/kg
Vd [27]: 3.8 L/kg

Structure (SMILES): CC(C)C[C@@H]1NC(=O)[C@H](Cc2ccc(O)cc2)N(C)C(=O)[C@H]2CCCN2C(=O)[C@H](CC(C)C)NC(=O)[C@H](Cc2c[nH]c3ccccc23)N(C)C(=O)[C@@H](CC(C)C)N(C)C1=O (cyclo(L[dNMeL][NMeW]L[dP][NMeY]))
CLint scaled [2]: 56 mL/min/kg
logD [5]: 4.07

Structure (SMILES): CC(C)C[C@@H]1NC(=O)[C@H](Cc2ccc(O)cc2)N(C)C(=O)[C@H]2CCCN2C(=O)[C@H](CC(C)C)NC(=O)[C@H](Cc2ccc(O)cc2)N(C)C(=O)[C@@H](CC(C)C)N(C)C1=O (cyclo(L[dNMeL][NMeY]L[dP][NMeY]))
CLint scaled [2]: 29 mL/min/kg
logD [5]: 3.82

CLint scaled [2]: < 8 mL/min/kg
logD [5]: 2.2
Structure (SMILES): CC(C)C[C@@H]1NC(=O)[C@H](Cc2ccc(O)cc2)N(C)C(=O)[C@H]2CCCN2C(=O)[C@H](CC(C)C)NC(=O)[C@H](CCN2CCCCC2)N(C)C(=O)[C@@H](CC(C)C)N(C)C1=O (cyclo(L[dNMeL][X1]L[dP][NMeY]))
